Measured values published in ChEMBL document CHEMBL1212783, “Cellular pharmacology of the anti-hepatitis B virus agent beta-L-2',3'-didehydro-2',3'-dideoxy-N4-hydroxycytidine: relevance for activation in HepG2 cells” (Antimicrob Agents Chemother, 2010).
One block for each molecule: values may come before it.

How the values were obtained:
[1] = Half life in human HepG2 cells by HPLC analysis; type: ADME, cell-based
In short: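 HepG2 cells (1.5 × 10^6/well) were loaded 24 h with 10 μM [3H]-labelled nucleoside, washed three times and chased in drug-free medium. Cells were harvested at intervals, then counted and methanol-extracted. Mono-, di- and triphosphates were quantified by radio-HPLC. t1/2 was calculated as 0.693/κ, where κ is the terminal slope of a semilog plot of intracellular phosphate level versus time.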

HepG2 [2] = assay: Drug metabolism in human HepG2 cells assessed as compound triphosphate level per 10^6 cells at 2 uM after 12 hrs by reversed-phase HPLC analysis; type: ADME, cell-based; settings: hepg2, 12 h
In short: (§1)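 HepG2 cells were grown in DMEM with 10% FBS and 1 mM pyruvate at 37°C, 5% CO2. They were seeded at 2.5 × 10^6/well and exposed after adherence to 2 or 10 μM [3H]-labelled nucleoside (440 or 1,000 dpm/pmol) for 6–24 h. Cells were washed in ice-cold PBS, trypsinized and counted (viability >95%). Metabolites were extracted twice in 60% methanol at −20°C for 16 h. Extracts were separated by ion-pair reverse-phase C18 HPLC and counted by fraction scintillation. Phosphates were identified by UV spectra, a triphosphate standard and alkaline phosphatase digestion.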

[3] = Cytotoxicity against human HepG2 cells at 2 uM after 48 hrs; type: cell-based; settings: read-out: INH
In short: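 HepG2 cells were preincubated 24 h with 3 μM 3-deazauridine, then exposed for a second 24 h to 3 μM deazauridine plus 2 μM tritiated test nucleoside. Read-out was inhibition of HepG2 cell growth over the 48 h.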

HepG2 [4] = assay: Drug metabolism in human HepG2 cells assessed as compound monophosphate level per 10^6 cells at 2 uM after 12 hrs by reversed-phase HPLC analysis; type: ADME, cell-based; settings: hepg2, 12 h; in short: as §1
HepG2 [5] = assay: Drug metabolism in human HepG2 cells assessed as compound monophosphate level per 10^6 cells at 2 uM after 6 hrs by reversed-phase HPLC analysis; type: ADME, cell-based; settings: hepg2, 6 h; in short: as §1
HepG2 [6] = assay: Drug metabolism in human HepG2 cells assessed as compound monophosphate level per 10^6 cells at 10 uM after 18 hrs by reversed-phase HPLC analysis; type: ADME, cell-based; settings: hepg2, 18 h; in short: as §1
HepG2 [7] = assay: Drug metabolism in human HepG2 cells assessed as compound triphosphate level per 10^6 cells at 2 uM after 24 hrs by reversed-phase HPLC analysis; type: ADME, cell-based; settings: hepg2, 24 h; in short: as §1
HepG2 [8] = assay: Drug metabolism in human HepG2 cells assessed as compound diphosphate level per 10^6 cells at 2 uM after 24 hrs by reversed-phase HPLC analysis; type: ADME, cell-based; settings: hepg2, 24 h; in short: as §1
HepG2 [9] = assay: Drug metabolism in human HepG2 cells assessed as compound triphosphate level per 10^6 cells at 2 uM after 6 hrs by reversed-phase HPLC analysis; type: ADME, cell-based; settings: hepg2, 6 h; in short: as §1
HepG2 [10] = assay: Drug metabolism in human HepG2 cells assessed as compound triphosphate level per 10^6 cells at 10 uM after 12 hrs by reversed-phase HPLC analysis; type: ADME, cell-based; settings: hepg2, 12 h; in short: as §1
HepG2 [11] = assay: Drug metabolism in human HepG2 cells assessed as compound diphosphate level per 10^6 cells at 10 uM after 24 hrs by reversed-phase HPLC analysis; type: ADME, cell-based; settings: hepg2, 24 h; in short: as §1
HepG2 [12] = assay: Drug metabolism in human HepG2 cells assessed as compound monophosphate level per 10^6 cells at 10 uM after 6 hrs by reversed-phase HPLC analysis; type: ADME, cell-based; settings: hepg2, 6 h; in short: as §1
HepG2 [13] = assay: Drug metabolism in human HepG2 cells assessed as compound triphosphate level per 10^6 cells at 10 uM after 18 hrs by reversed-phase HPLC analysis; type: ADME, cell-based; settings: hepg2, 18 h; in short: as §1
Hepatitis B virus [14] = assay: Antiviral activity against HBV infected in human HepG2(2.2.15) cells; type: functional; settings: read-out: ED50 (the source's name)
HepG2 [15] = assay: Drug metabolism in human HepG2 cells assessed as compound monophosphate level per 10^6 cells at 10 uM after 12 hrs by reversed-phase HPLC analysis; type: ADME, cell-based; settings: hepg2, 12 h; in short: as §1
HepG2 [16] = assay: Drug metabolism in human HepG2 cells assessed as compound diphosphate level per 10^6 cells at 2 uM after 12 hrs by reversed-phase HPLC analysis; type: ADME, cell-based; settings: hepg2, 12 h; in short: as §1
HepG2 [17] = assay: Drug metabolism in human HepG2 cells assessed as compound monophosphate level per 10^6 cells at 2 uM after 24 hrs by reversed-phase HPLC analysis; type: ADME, cell-based; settings: hepg2, 24 h; in short: as §1
HepG2 [18] = assay: Drug metabolism in human HepG2 cells assessed as compound triphosphate level per 10^6 cells at 2 uM after 18 hrs by reversed-phase HPLC analysis; type: ADME, cell-based; settings: hepg2, 18 h; in short: as §1
HepG2 [19] = assay: Drug metabolism in human HepG2 cells assessed as compound triphosphate level per 10^6 cells at 10 uM after 24 hrs by reversed-phase HPLC analysis; type: ADME, cell-based; settings: hepg2, 24 h; in short: as §1
HepG2 [20] = assay: Drug metabolism in human HepG2 cells assessed as compound diphosphate level per 10^6 cells at 2 uM after 18 hrs by reversed-phase HPLC analysis; type: ADME, cell-based; settings: hepg2, 18 h; in short: as §1
HepG2 [21] = assay: Drug metabolism in human HepG2 cells assessed as compound monophosphate level per 10^6 cells at 10 uM after 24 hrs by reversed-phase HPLC analysis; type: ADME, cell-based; settings: hepg2, 24 h; in short: as §1
HepG2 [22] = assay: Drug metabolism in human HepG2 cells assessed as compound diphosphate level per 10^6 cells at 10 uM after 18 hrs by reversed-phase HPLC analysis; type: ADME, cell-based; settings: hepg2, 18 h; in short: as §1
HepG2 [23] = assay: Drug metabolism in human HepG2 cells assessed as compound monophosphate level per 10^6 cells at 2 uM after 18 hrs by reversed-phase HPLC analysis; type: ADME, cell-based; settings: hepg2, 18 h; in short: as §1
HepG2 [24] = assay: Drug metabolism in human HepG2 cells assessed as compound triphosphate level per 10^6 cells at 10 uM after 6 hrs by reversed-phase HPLC analysis; type: ADME, cell-based; settings: hepg2, 6 h; in short: as §1
HepG2 [25] = assay: Drug metabolism in human HepG2 cells assessed as compound diphosphate level per 10^6 cells at 10 uM after 12 hrs by reversed-phase HPLC analysis; type: ADME, cell-based; settings: hepg2, 12 h; in short: as §1
HepG2 [26] = assay: Drug metabolism in human HepG2 cells assessed as compound diphosphate level per 10^6 cells at 10 uM after 6 hrs by reversed-phase HPLC analysis; type: ADME, cell-based; settings: hepg2, 6 h; in short: as §1
HepG2 [27] = assay: Drug metabolism in human HepG2 cells assessed as compound diphosphate level per 10^6 cells at 2 uM after 6 hrs by reversed-phase HPLC analysis; type: ADME, cell-based; settings: hepg2, 6 h; in short: as §1
Hepatitis B virus [28] = assay: Inhibition of HBV DNA polymerase at 1 uM
[29] = Cytotoxicity against human HepG2 cells; type: cell-based; settings: read-out: CD50 (the source's name)

half-life [1]: 18.6 h
Compound: O=c1nc(NO)ccn1[C@@H]1C=C[C@H](COP(=O)(O)OP(=O)(O)O)O1

Stability (HepG2 [2]): 3.1 pmol
Stability (HepG2 [4]): 1.3 pmol
Stability (HepG2 [5]): 0.5 pmol
Stability (HepG2 [6]): 7.3 pmol
Stability (HepG2 [7]): 5.3 pmol
Stability (HepG2 [8]): 9.8 pmol
Stability (HepG2 [9]): 1.1 pmol
Stability (HepG2 [10]): 10.4 pmol
Stability (HepG2 [11]): 43.5 pmol
Stability (HepG2 [12]): 4.4 pmol
Stability (HepG2 [13]): 15.2 pmol
EC50 (Hepatitis B virus [14]): 0.03 µM
Stability (HepG2 [15]): 5.6 pmol
Stability (HepG2 [16]): 4.5 pmol
Stability (HepG2 [17]): 4 pmol
Stability (HepG2 [18]): 3.8 pmol
Stability (HepG2 [19]): 19.4 pmol
Stability (HepG2 [20]): 6.6 pmol
Stability (HepG2 [21]): 11.5 pmol
Stability (HepG2 [22]): 30.3 pmol
Stability (HepG2 [23]): 2.3 pmol
Stability (HepG2 [24]): 5.3 pmol
Stability (HepG2 [25]): 22.6 pmol
Stability (HepG2 [26]): 11.5 pmol
Stability (HepG2 [27]): 1.3 pmol
Compound: O=c1nc(NO)ccn1[C@@H]1C=C[C@H](CO)O1
cytotoxicity at 48 h, 2 µM [3]: 11%

half-life [1]: 29.7 h
inhibition (Hepatitis B virus [28]): 90%
Compound: O=c1nc(NO)ccn1[C@@H]1C=C[C@H](COP(=O)(O)OP(=O)(O)OP(=O)(O)O)O1

Compound: Nc1ccn([C@@H]2C=C[C@H](CO)O2)c(=O)n1
CC50 [29]: 20 µM
